Assay outcomes deposited in PubChem BioAssay by Broad Institute.
S100A4 inh HTS = blocks human S100A4 binding to myosin IIA peptide. P26447. S100A4/TAMRA-MyoIIA peptide fluorescence polarization. inhibition, % at 10.7 µM. actives 0.14% (n = 360,000). AID 652163;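 active = mean inhibition of at least 70% across replicates, with every replicate also reaching that level; inconclusive = mean inhibition reaches 70% but some replicates fall short; inactive = mean inhibition below 70%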
Target sequence (P26447 whole entry, looked up): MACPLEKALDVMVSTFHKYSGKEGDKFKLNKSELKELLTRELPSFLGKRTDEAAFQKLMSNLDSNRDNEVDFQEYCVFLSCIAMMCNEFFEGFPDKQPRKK
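Material: S100A4 monomer protein / Buffer or medium: 50 mM HEPES pH 7.2, 10 mM CaCl2, 100 mM KCl / Times: 5 min incubation before reading / Benchmarks: neutral control DMSO, positive control TFP / Reagent: labelled myosin peptide probe, 5 nM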
DENV2 CPE = inhibitors of DENV2 cytopathic effect; CPE inhibition, % at 9.99 µM; actives 1.7% (n = 350,000); DENV2-infected cells, cytopathic effect rescue, plate reader; in the data active = CPE inhibition above about 20%, passing the limit was not always enough; inconclusive = no clear call, values can overlap the other calls; tested in BHK-21 cells;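 note: 0% = median of neutral control wells and 100% = median of positive control wells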
PGC1a acetyl inh = modulators of PGC1a acetylation; U2OS PGC1a acetylation, AlphaScreen anti-acetyl-lysine; with virally co-expressed GCN5 acetyltransferase; inhibition, % at 15.6 µM; actives 0.17% (n = 350,000);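 active = every replicate shows inhibition of at least 40%; inconclusive = mean inhibition at least 40% but some replicate below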;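 note: 0% = neutral control wells and 100% = positive control wells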
SIRT5 block = inhibitors of human sirtuin-5 desuccinylase; Q9NXA8; Purified SirT5, succinyl-peptide AMC, trypsin-coupled fluorescence; inhibition, % at 15 µM; actives 1.1% (n = 330,000); in the data active = inhibition above about 15%; inconclusive = no clear call, values can overlap the other calls
Target sequence (Q9NXA8 whole entry, looked up): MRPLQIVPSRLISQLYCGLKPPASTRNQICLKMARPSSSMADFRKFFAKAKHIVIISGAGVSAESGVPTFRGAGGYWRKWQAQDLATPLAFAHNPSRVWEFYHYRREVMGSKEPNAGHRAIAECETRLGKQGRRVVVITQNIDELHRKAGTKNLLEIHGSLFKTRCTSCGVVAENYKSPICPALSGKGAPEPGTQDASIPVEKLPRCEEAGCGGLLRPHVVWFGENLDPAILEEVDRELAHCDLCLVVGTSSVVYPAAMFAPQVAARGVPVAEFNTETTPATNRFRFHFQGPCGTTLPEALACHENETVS
C2C12 statin = protects C2C12 myotubes from simvastatin toxicity; ATP luminescence, 48 h; scaled: DMSO 0, geranylgeraniol control 100; rescue of ATP level, % at 7.49 µM; actives 0.78% (n = 330,000); AID 602340;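 active = mean ATP rescue above about 67%, or every replicate alone reaching that limit, limit read from the data, passing the limit was not always enough; inconclusive = no clear call, values can overlap the other calls; inactive = mean under the limit and some replicate under it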;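 note: myotubes were challenged with 10 µM simvastatin during compound exposure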
Active calls of the source: *; ! = a repeat was not active. In the library only some 2.9% were active in any assay of this set; here they are far more common.

For COc1ccccc1CCN=C(N)NS(=O)(=O)c1ccc(F)cc1 the results were S100A4 inh HTS 2, DENV2 CPE 55*, PGC1a acetyl inh 2 and SIRT5 block -2.
C[C@@H]1CCCCO[C@@H](CN(C)C(=O)Nc2ccc3c(c2)OCO3)[C@@H](C)CN([C@@H](C)CO)C(=O)c2cc(NC(=O)Nc3cccc4ccccc34)ccc2O1 was read as S100A4 inh HTS -37, DENV2 CPE 61*, PGC1a acetyl inh 0 and SIRT5 block 4.
CS(=O)(=O)N(CCC#N)Cc1ccco1 was read as S100A4 inh HTS -5, DENV2 CPE -2, PGC1a acetyl inh -6 and SIRT5 block 16*.
Screening O=C(Cc1ccccn1)NCC[C@@H]1CC[C@H](NC(=O)Nc2ccc(C(F)(F)F)cc2)[C@@H](CO)O1 returned S100A4 inh HTS -8, DENV2 CPE -4, PGC1a acetyl inh 50*, SIRT5 block -1 and C2C12 statin 0.
Screening Cn1cc(/C=C/C(=O)c2ccccc2)c2ccccc21 returned S100A4 inh HTS -2, DENV2 CPE -6, SIRT5 block -4 and C2C12 statin 7.
Cc1cc(N2CCN(c3nnnn3-c3ccccc3)CC2)n2ncnc2n1 was read as PGC1a acetyl inh 10 and C2C12 statin 111*.
C[C@@H]1CN([C@H](C)CO)C(=O)c2cc(C#CCN(C)C)cnc2O[C@H]1CN(C)Cc1cccc(C(=O)O)c1 was read as S100A4 inh HTS 7, DENV2 CPE 30*, PGC1a acetyl inh 3 and SIRT5 block 1.
O=C(c1ccc(F)cc1)N1CCC(N2CCCCCC2)CC1 was read as PGC1a acetyl inh 5 and C2C12 statin 145*.
For Cc1ccccc1CN1CCN(CC(=O)NC(C)c2ccccc2)CC1 (centres undefined) the results were S100A4 inh HTS 0, DENV2 CPE 27*, PGC1a acetyl inh 10 and C2C12 statin 24.
Screening O=C(NC1CCCC1)[C@@H]1[C@@H](CO)[C@@H]2Cn3c(cccc3=O)[C@@H]2N1C(=O)NC1CCCC1 returned S100A4 inh HTS -2, DENV2 CPE -5, SIRT5 block 1 and C2C12 statin -6.
C/C=C/c1cnc2c(c1)C(=O)N([C@H](C)CO)C[C@@H](C)[C@@H](CN(C)C(=O)Nc1ccc(C(F)(F)F)cc1)O2 was read as S100A4 inh HTS 7, DENV2 CPE 5, PGC1a acetyl inh -3, SIRT5 block -1 and C2C12 statin 25.
Screening CN1C(=O)C2(c3ccccc31)C1CCCC=C1C(C#N)=C(N)C2(C#N)C#N (centres undefined) returned PGC1a acetyl inh 7 and C2C12 statin 155*.
Screening Cc1cccc(Cc2c(C)nc3c(C(=O)NCc4ccco4)cnn3c2C)c1 returned PGC1a acetyl inh 8 and C2C12 statin 107*.
For O=C(c1cccc(F)c1)N1C[C@@H]2[C@H](c3ccccc31)[C@H](CO)N2C(=O)C1CCOCC1 the results were S100A4 inh HTS -10, DENV2 CPE 23*, PGC1a acetyl inh 7, SIRT5 block -5 and C2C12 statin -16.
O=C(NCCCN=C1NS(=O)(=O)c2ccccc21)c1ccco1 was read as S100A4 inh HTS 35, DENV2 CPE -5, PGC1a acetyl inh 0, SIRT5 block 0 and C2C12 statin 1.
For O=CN1CCC(=O)N(Cc2ccccc2)c2ccccc21 the results were PGC1a acetyl inh -7 and C2C12 statin 109*.
For CCCCCCOC(=O)CCc1c(C)nc(N)[nH]c1=O the results were PGC1a acetyl inh -6 and C2C12 statin 98*.
Screening CC(C)c1ccc(NC(=O)C[C@H]2CC[C@H]3[C@@H](COc4ccc(NC(=O)c5ccno5)cc4C(=O)N3C)O2)cc1 returned S100A4 inh HTS 4, DENV2 CPE -2, SIRT5 block -2 and C2C12 statin 18.
`CCCC#Cc1cnc2c(c1)C(=O)N([C@@H](C)CO)C[C@H](C)[C@H](CN(C)C(=O)c1cccc(F)c1)O2` gave S100A4 inh HTS -35, DENV2 CPE 27*, PGC1a acetyl inh 6, SIRT5 block -3 and C2C12 statin 17.
Screening CCS(=O)(=O)N[C@@H]1CC[C@H](CC(=O)NC2Cc3ccccc3C2)O[C@H]1CO returned S100A4 inh HTS -38, DENV2 CPE 6, PGC1a acetyl inh -15, SIRT5 block 1 and C2C12 statin 0.
For O=C(NCC1CCCO1)C1CCN(C2CCN(Cc3ccco3)CC2)CC1 (centres undefined) the results were S100A4 inh HTS 0, PGC1a acetyl inh -2, SIRT5 block 0 and C2C12 statin 8.
For O=C(C1CCCCC1)N1C[C@@H]2O[C@H](CNS(=O)(=O)c3ccccc3F)CC[C@@H]21 the results were S100A4 inh HTS 7, DENV2 CPE -6, PGC1a acetyl inh -8 and SIRT5 block -3.
`COc1ccccc1C(=O)Nc1ccc2[nH]ncc2c1` gave S100A4 inh HTS -9, DENV2 CPE 1, PGC1a acetyl inh -6, SIRT5 block -1 and C2C12 statin 4.
Screening C[C@@H]1CN([C@@H](C)CO)C(=O)c2cc(C#CCN(C)C)cnc2O[C@@H]1CN(C)C(=O)NC1CCCCC1 returned S100A4 inh HTS -8, DENV2 CPE 19, PGC1a acetyl inh -3, SIRT5 block 5 and C2C12 statin 4.
Screening CCc1ccc(S(=O)(=O)/N=C2\C=C(Nc3ccc(O)cc3)C(=O)c3ccccc32)cc1 returned PGC1a acetyl inh 63* and C2C12 statin -773.
CC(C)NC(=O)N1CC[C@@H]2[C@H]1c1cc(C#Cc3cccnc3)ccc1N(C)[C@@H]2CO was read as PGC1a acetyl inh -1 and C2C12 statin -35.
Screening O=C(Cc1ccccn1)N[C@H]1CC[C@H](CCn2cc(-c3cccnc3)nn2)O[C@@H]1CO returned S100A4 inh HTS -12, DENV2 CPE 58*, PGC1a acetyl inh -7, SIRT5 block 0 and C2C12 statin -1.
